Laboratory results as given in ChEMBL document CHEMBL4725223, “Structure-activity relationship studies on the inhibition of the bacterial translation of novel Odilorhabdins analogues” (Bioorg Med Chem, 2020).
≈ marks a conversion by molar mass, not a printed value. Starred links: 1 amine or outer side, 2 acyl side, 3 side chain; linkers in the order of their positions; H or OH if unused. Non-standard residues stand in square brackets, D forms with d. Residues, ends and D or L forms follow the SMILES beside them. Dab(3S-OH) = NC[C@H](O)[C@H](N)C(=O)O; X1 = O=C([C@@H](CCCO)N[*:1])[*:2]; ΔZArg = N=C(N)NCC/C=C(\N)C(=O)O

Columns and labels:
[1] = molecular target: Bacterial 70S ribosome; experiment: Inhibition of ribosome-mediated translation in Cell-free Escherichia coli protein synthesis system using pCmGFP as plasmid incubated at 30 degreeC measured every 20 mins by invitro coupled transcription-translation system based fluorescence analysis; type: subcellular
In short: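 E. coli cell-free coupled transcription-translation; template was gfp amplified from pCmGFP and cloned into pEXP5-CT, 1 µg plasmid DNA added to start each reaction. Feed buffer added at 30 min. Run at 30 °C, fluorescence (ex 475/em 520 nm) read every 20 min. IC50 taken from the signal 1 h after feed buffer addition.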

[2] = system: Escherichia coli; experiment: Antibacterial activity against wild type Escherichia coli ATCC 25922 by CLSI based broth microdilution method; type: functional
In short: (§1)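 MIC read by CLSI broth microdilution (M07-A10) from direct colony suspension inocula. Reference strains came from ATCC: wild-type E. coli ATCC 25922 and K. pneumoniae ATCC 13883. An efflux-defective ΔtolC E. coli isogenic to ATCC 25922 was also used.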

[3] = system: Escherichia coli; experiment: Antibacterial activity against efflux-defective (deltatolC) Escherichia coli ATCC 25922 by broth microdilution method; type: functional; in short: as §1
[4] = system: Klebsiella pneumoniae; experiment: Antibacterial activity against wild type Klebsiella pneumoniae ATCC 13883 by CLSI based broth microdilution method; type: functional; in short: as §1
[5] = system: Escherichia coli; experiment: Antibacterial activity against Escherichia coli by CLSI based broth microdilution method; type: functional; in short: as §1
[6] = system: Klebsiella pneumoniae; experiment: Antibacterial activity against Klebsiella pneumoniae by CLSI based broth microdilution method; type: functional; in short: as §1

Compound	IC50 [1] [µM]	also measured
C[C@H](NC(=O)[C@@H](NC(=O)[C@@H](N)CCCCN)[C@@H](C)CN)C(=O)NCC(=O)N[C@H](CCCN)C(=O)N1CCC[C@H]1C(=O)N[C@@H](Cc1c[nH]cn1)C(=O)N[C@@H](CCCCN)C(=O)N/C(=C\CCNC(=N)N)C(=O)O	26.7	
CC(=O)NCCC[C@@H](NC(=O)CNC(=O)[C@H](C)NC(=O)[C@@H](NC(=O)[C@@H](N)CCCCN)[C@@H](O)CN)C(=O)N1CCC[C@H]1C(=O)N[C@@H](Cc1c[nH]cn1)C(=O)N[C@@H](CCCCN)C(=O)N/C(=C\CCNC(=N)N)C(=O)O	> 40	
C[C@H](NC(=O)[C@@H](NC(=O)[C@@H](N)CCCCN)[C@@H](O)[C@@H](C)N)C(=O)NCC(=O)N[C@H](CCCN)C(=O)N1CCC[C@H]1C(=O)N[C@@H](Cc1c[nH]cn1)C(=O)N[C@@H](CCCCN)C(=O)N/C(=C\CCNC(=N)N)C(=O)O	10	
C[C@H](N)CC[C@@H](NC(=O)CNC(=O)[C@H](C)NC(=O)[C@@H](NC(=O)[C@@H](N)CCCCN)[C@@H](O)CN)C(=O)N1CCC[C@H]1C(=O)N[C@@H](Cc1c[nH]cn1)C(=O)N[C@@H](CCCCN)C(=O)N/C(=C\CCNC(=N)N)C(=O)O	17.9	
CO[C@@H](CN)[C@H](NC(=O)[C@@H](N)CCCCN)C(=O)N[C@@H](C)C(=O)NCC(=O)N[C@H](CCCN)C(=O)N1CCC[C@H]1C(=O)N[C@@H](Cc1c[nH]cn1)C(=O)N[C@@H](CCCCN)C(=O)N/C(=C\CCNC(=N)N)C(=O)O	> 40	
C[C@H](NC(=O)[C@@H](NC(=O)[C@@H](N)CCCCN)[C@H](C)O)C(=O)NCC(=O)N[C@H](CCCN)C(=O)N1CCC[C@H]1C(=O)N[C@@H](Cc1c[nH]cn1)C(=O)N[C@@H](CCCCN)C(=O)N/C(=C\CCNC(=N)N)C(=O)O	> 40	
C[C@H](NC(=O)[C@@H](NC(=O)[C@@H](N)CCCCN)[C@@H](O)CN)C(=O)NCC(=O)N[C@](C)(CCCN)C(=O)N1CCC[C@H]1C(=O)N[C@@H](Cc1c[nH]cn1)C(=O)N[C@@H](CCCCN)C(=O)N/C(=C\CCNC(=N)N)C(=O)O	18.1	
C[C@H](NC(=O)[C@@H](NC(=O)[C@@H](N)CCCCN)[C@@H](O)[C@H](C)N)C(=O)NCC(=O)N[C@H](CCCN)C(=O)N1CCC[C@H]1C(=O)N[C@@H](Cc1c[nH]cn1)C(=O)N[C@@H](CCCCN)C(=O)N/C(=C\CCNC(=N)N)C(=O)O	> 40	
CCCC[C@@H](NC(=O)CNC(=O)[C@H](C)NC(=O)[C@@H](NC(=O)[C@@H](N)CCCCN)[C@@H](O)CN)C(=O)N1CCC[C@H]1C(=O)N[C@@H](Cc1c[nH]cn1)C(=O)N[C@@H](CCCCN)C(=O)N/C(=C\CCNC(=N)N)C(=O)O	> 40	
CNCCC[C@@H](NC(=O)CNC(=O)[C@H](C)NC(=O)[C@@H](NC(=O)[C@@H](N)CCCCN)[C@@H](O)CN)C(=O)N1CCC[C@H]1C(=O)N[C@@H](Cc1c[nH]cn1)C(=O)N[C@@H](CCCCN)C(=O)N/C(=C\CCNC(=N)N)C(=O)O	> 40	
C[C@H](NC(=O)[C@@H](NC(=O)[C@@H](N)CCCCN)[C@H](O)CN)C(=O)NCC(=O)N[C@H](CCCN)C(=O)N1CCC[C@H]1C(=O)N[C@@H](Cc1c[nH]cn1)C(=O)N[C@@H](CCCCN)C(=O)N/C(=C\CCNC(=N)N)C(=O)O	> 40	
CNC[C@H](O)[C@H](NC(=O)[C@@H](N)CCCCN)C(=O)N[C@@H](C)C(=O)NCC(=O)N[C@H](CCCN)C(=O)N1CCC[C@H]1C(=O)N[C@@H](Cc1c[nH]cn1)C(=O)N[C@@H](CCCCN)C(=O)N/C(=C\CCNC(=N)N)C(=O)O	3.2	MIC [2]: 64 µg/mL (≈ 61.8 µM); MIC [3]: 64 µg/mL (≈ 61.8 µM); MIC [4]: 32 µg/mL (≈ 30.9 µM)
C[C@H](NC(=O)[C@@H](NC(=O)[C@@H](N)CCCCN)[C@@H](O)CCN)C(=O)NCC(=O)N[C@H](CCCN)C(=O)N1CCC[C@H]1C(=O)N[C@@H](Cc1c[nH]cn1)C(=O)N[C@@H](CCCCN)C(=O)N/C(=C\CCNC(=N)N)C(=O)O	14.4	
C[C@H](NC(=O)[C@@H](NC(=O)[C@@H](N)CCCCN)[C@@H](O)CN)C(=O)NCC(=O)N[C@H](CCCO)C(=O)N1CCC[C@H]1C(=O)N[C@@H](Cc1c[nH]cn1)C(=O)N[C@@H](CCCCN)C(=O)N/C(=C\CCNC(=N)N)C(=O)O (H-K[Dab(3S-OH)]AG[X1]PHK[ΔZArg]-OH)	1.3	MIC [2]: > 64 µg/mL; MIC [3]: > 64 µg/mL; MIC [4]: > 64 µg/mL
C[C@H](NC(=O)[C@H](CCN)NC(=O)[C@@H](N)CCCCN)C(=O)NCC(=O)N[C@H](CCCN)C(=O)N1CCC[C@H]1C(=O)N[C@@H](Cc1c[nH]cn1)C(=O)N[C@@H](CCCCN)C(=O)N/C(=C\CCNC(=N)N)C(=O)O	17	
C[C@H](NC(=O)[C@@H](NC(=O)[C@@H](N)CCCCN)[C@@H](O)C(C)(C)N)C(=O)NCC(=O)N[C@H](CCCN)C(=O)N1CCC[C@H]1C(=O)N[C@@H](Cc1c[nH]cn1)C(=O)N[C@@H](CCCCN)C(=O)N/C(=C\CCNC(=N)N)C(=O)O	> 40	
C[C@H](NC(=O)[C@@H](NC(=O)[C@@H](N)CCCCN)[C@@H](O)CN)C(=O)NCC(=O)N[C@H](CCCN)C(=O)N1CCC[C@H]1C(=O)N[C@@H](Cc1cnc[nH]1)C(=O)N[C@@H](CCCCN)C(=O)N/C(=C\CCNC(=N)N)C(=O)O	0.5	MIC [2]: 8 µg/mL (≈ 7.83 µM); MIC [3]: 8 µg/mL (≈ 7.83 µM); MIC [4]: 4 µg/mL (≈ 3.92 µM); MIC90 [5]: 32 µg/mL (≈ 31.3 µM); MIC90 [6]: 8 µg/mL (≈ 7.83 µM)
C[C@H](NC(=O)[C@@H](NC(=O)[C@@H](N)CCCCN)[C@@H](O)CN)C(=O)NCC(=O)N[C@H](CCN)C(=O)N1CCC[C@H]1C(=O)N[C@@H](Cc1c[nH]cn1)C(=O)N[C@@H](CCCCN)C(=O)N/C(=C\CCNC(=N)N)C(=O)O	36.3	
C[C@H](NC(=O)[C@@H](NC(=O)[C@@H](N)CCCCN)[C@@H](O)CN)C(=O)NCC(=O)N[C@H](CCCCN)C(=O)N1CCC[C@H]1C(=O)N[C@@H](Cc1c[nH]cn1)C(=O)N[C@@H](CCCCN)C(=O)N/C(=C\CCNC(=N)N)C(=O)O	> 40	
C[C@H](NC(=O)[C@H](CO)NC(=O)[C@@H](N)CCCCN)C(=O)NCC(=O)N[C@H](CCCN)C(=O)N1CCC[C@H]1C(=O)N[C@@H](Cc1c[nH]cn1)C(=O)N[C@@H](CCCCN)C(=O)N/C(=C\CCNC(=N)N)C(=O)O	> 40	
C[C@H](NC(=O)[C@@H](NC(=O)[C@@H](N)CCCCN)[C@@H](O)CN)C(=O)NCC(=O)N[C@H](CC[C@@H](C)N)C(=O)N1CCC[C@H]1C(=O)N[C@@H](Cc1c[nH]cn1)C(=O)N[C@@H](CCCCN)C(=O)N/C(=C\CCNC(=N)N)C(=O)O	> 40	
